Calls of active or inactive are those of the source. No cut-off for these calls is given here.
Columns and labels:
Mus musculus [1] = assay: Anticonvulsant activity in Swiss albino mouse assessed as protection against maximal electroshock-induced seizures at 300 mg/kg, ip after 0.5 hrs; assay type: functional, organism-based
Procedure, shortened: (§1)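 Compound suspended in PEG 400 and given i.p. at 30, 100 or 300 mg/kg, 0.5 or 4 h before testing. Saline (0.9%) applied to the corneas, then 60 Hz alternating current for 0.2 s through corneal electrodes. A mouse counts as protected if hind limb tonic extension stays under 90°. PEG-only placebo mice serve as negative control. Scored as number protected/number tested.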

Mus musculus [2] = assay: Neurotoxicity in Swiss albino mouse at 30 mg/kg, ip after 4 hrs by rotarod test; assay type: toxicity, organism-based; details: in vivo
Procedure, shortened: (§2)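 Rotarod turning at 6 rpm, run after i.p. dosing of PEG 400 suspension (30, 100 or 300 mg/kg; 0.5 or 4 h). Falling off three times within 1 min marks a mouse as neurotoxic. Placebo (PEG) mice serve as control. Scored as number failing/number tested.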

Mus musculus [3] = assay: Neurotoxicity in Swiss albino mouse at 100 mg/kg, ip after 4 hrs by rotarod test; assay type: toxicity, organism-based; details: in vivo; procedure, shortened: as §2
Mus musculus [4] = assay: Neurotoxicity in Swiss albino mouse at 300 mg/kg, ip after 0.5 hrs by rotarod test; assay type: toxicity, organism-based; details: in vivo; procedure, shortened: as §2
Mus musculus [5] = assay: Neurotoxicity in Swiss albino mouse at 30 mg/kg, ip after 0.5 hrs by rotarod test; assay type: toxicity, organism-based; details: in vivo; procedure, shortened: as §2
Mus musculus [6] = assay: Neurotoxicity in Swiss albino mouse at 300 mg/kg, ip after 4 hrs by rotarod test; assay type: toxicity, organism-based; details: in vivo; procedure, shortened: as §2
Mus musculus [7] = assay: Neurotoxicity in Swiss albino mouse at 100 mg/kg, ip after 0.5 hrs by rotarod test; assay type: toxicity, organism-based; details: in vivo; procedure, shortened: as §2
Mus musculus [8] = assay: Anticonvulsant activity in Swiss albino mouse assessed as protection against maximal electroshock-induced seizures at 30 mg/kg, ip after 4 hrs; assay type: functional, organism-based; procedure, shortened: as §1
Mus musculus [9] = assay: Anticonvulsant activity in Swiss albino mouse assessed as protection against maximal electroshock-induced seizures at 100 mg/kg, ip after 0.5 hrs; assay type: functional, organism-based; procedure, shortened: as §1
Mus musculus [10] = assay: Anticonvulsant activity in Swiss albino mouse assessed as protection against maximal electroshock-induced seizures at 100 mg/kg, ip after 4 hrs; assay type: functional, organism-based; procedure, shortened: as §1
Mus musculus [11] = assay: Anticonvulsant activity in Swiss albino mouse assessed as protection against maximal electroshock-induced seizures at 300 mg/kg, ip after 4 hrs; assay type: functional, organism-based; procedure, shortened: as §1
Mus musculus [12] = assay: Anticonvulsant activity in Swiss albino mouse assessed as protection against maximal electroshock-induced seizures at 30 mg/kg, ip after 0.5 hrs; assay type: functional, organism-based; procedure, shortened: as §1
Mus musculus [13] = assay: Anticonvulsant activity in Swiss albino mouse assessed as protection against subcutaneously injected metrazol induced seizures at 300 mg/kg, ip after 0.5 hrs; assay type: functional, organism-based
Procedure, shortened: (§3)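 Test compounds were given i.p. as PEG 400 suspensions at 30, 100 or 300 mg/kg, 0.5 or 4 h ahead. Metrazol 85 mg/kg is injected s.c. in the neck midline, and mice are watched for 30 min. A mouse counts as protected if it has no clonic spasm episode (about 3–5 s) of the limbs, jaws or vibrissae. PEG placebo serves as negative control. Scored as number protected/number tested.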

Mus musculus [14] = assay: Anticonvulsant activity in Swiss albino mouse assessed as protection against subcutaneously injected metrazol induced seizures at 300 mg/kg, ip after 4 hrs; assay type: functional, organism-based; procedure, shortened: as §3
Mus musculus [15] = assay: Anticonvulsant activity in Swiss albino mouse assessed as protection against subcutaneously injected metrazol induced seizures at 100 mg/kg, ip after 4 hrs; assay type: functional, organism-based; procedure, shortened: as §3
Mus musculus [16] = assay: Anticonvulsant activity in Swiss albino mouse assessed as protection against subcutaneously injected metrazol induced seizures at 30 mg/kg, ip after 4 hrs; assay type: functional, organism-based; procedure, shortened: as §3

CCCC(C)C(=O)O/N=C(\Cn1cncn1)c1ccc2ccccc2c1.Cl (configuration not stated) was tested, and the Activity (Mus musculus [1]) was “Active”, the Activity (Mus musculus [2]) was “Non-Toxic” and the Activity (Mus musculus [3]) was “Non-Toxic”. For the same molecule, the Activity (Mus musculus [4]) was “Non-Toxic”, the Activity (Mus musculus [5]) was “Non-Toxic” and the Activity (Mus musculus [6]) was “Non-Toxic”. The Activity (Mus musculus [7]) was “Non-Toxic”.
In the case of O=C1NC(=O)C(c2ccccc2)(c2ccccc2)N1 [PHENYTOIN], the Activity (Mus musculus [8]) is reported as “Active”, the Activity (Mus musculus [9]) is reported as “Active” and the Activity (Mus musculus [10]) is reported as “Active”. For the same molecule, the Activity (Mus musculus [1]) was “Active”, the Activity (Mus musculus [11]) was “Active” and the Activity (Mus musculus [12]) was “Active”. For the same molecule, the Activity (Mus musculus [2]) was “Non-Toxic”, the Activity (Mus musculus [3]) was “Toxic” and the Activity (Mus musculus [4]) was “Toxic”. For the same molecule, the Activity (Mus musculus [5]) was “Non-Toxic”, the Activity (Mus musculus [6]) was “Toxic” and the Activity (Mus musculus [7]) was “Non-Toxic”.
In the case of NC(=O)N1c2ccccc2C=Cc2ccccc21 [CARBAMAZEPINE], the Activity (Mus musculus [13]) is reported as “Active”, the Activity (Mus musculus [9]) is reported as “Active” and the Activity (Mus musculus [10]) is reported as “Active”. For the same molecule, the Activity (Mus musculus [14]) was “Active”, the Activity (Mus musculus [1]) was “Active” and the Activity (Mus musculus [11]) was “Active”. For the same molecule, the Activity (Mus musculus [12]) was “Active”, the Activity (Mus musculus [2]) was “Non-Toxic” and the Activity (Mus musculus [3]) was “Non-Toxic”. The Activity (Mus musculus [4]) was “Toxic”, the Activity (Mus musculus [5]) was “Non-Toxic” and the Activity (Mus musculus [6]) was “Non-Toxic”. The Activity (Mus musculus [7]) was “Non-Toxic” and the Activity (Mus musculus [15]) was “Active”.
For CCCC(CCC)C(=O)O/N=C(\Cn1cncn1)c1ccc2ccccc2c1.Cl, the Activity (Mus musculus [14]) was “Active”, the Activity (Mus musculus [11]) was “Active” and the Activity (Mus musculus [2]) was “Non-Toxic”. For the same molecule, the Activity (Mus musculus [3]) was “Non-Toxic”, the Activity (Mus musculus [4]) was “Non-Toxic” and the Activity (Mus musculus [5]) was “Non-Toxic”. For the same molecule, the Activity (Mus musculus [6]) was “Non-Toxic” and the Activity (Mus musculus [7]) was “Non-Toxic”.
With Cl.O=C(Cc1ccccc1)O/N=C(\Cn1cncn1)c1ccc2ccccc2c1 the Activity (Mus musculus [2]) was “Non-Toxic”, the Activity (Mus musculus [3]) was “Non-Toxic” and the Activity (Mus musculus [4]) was “Non-Toxic”. For the same molecule, the Activity (Mus musculus [5]) was “Non-Toxic”, the Activity (Mus musculus [6]) was “Non-Toxic” and the Activity (Mus musculus [7]) was “Non-Toxic”.
With CCC(=O)O/N=C(\Cn1cncn1)c1ccc2ccccc2c1.Cl the Activity (Mus musculus [2]) was “Non-Toxic”, the Activity (Mus musculus [3]) was “Non-Toxic” and the Activity (Mus musculus [4]) was “Non-Toxic”. The Activity (Mus musculus [5]) was “Non-Toxic”, the Activity (Mus musculus [6]) was “Non-Toxic” and the Activity (Mus musculus [7]) was “Non-Toxic”.
CC(C)CC(=O)O/N=C(\Cn1cncn1)c1ccc2ccccc2c1.Cl was tested, and the Activity (Mus musculus [13]) was “Active”, the Activity (Mus musculus [16]) was “Active” and the Activity (Mus musculus [10]) was “Active”. For the same molecule, the Activity (Mus musculus [14]) was “Active”, the Activity (Mus musculus [1]) was “Active” and the Activity (Mus musculus [2]) was “Non-Toxic”. For the same molecule, the Activity (Mus musculus [3]) was “Non-Toxic”, the Activity (Mus musculus [4]) was “Non-Toxic” and the Activity (Mus musculus [5]) was “Non-Toxic”. For the same molecule, the Activity (Mus musculus [6]) was “Non-Toxic”, the Activity (Mus musculus [7]) was “Non-Toxic” and the Activity (Mus musculus [15]) was “Active”.
In the case of CC(C)C(=O)O/N=C(\Cn1cncn1)c1ccc2ccccc2c1.Cl, the Activity (Mus musculus [11]) is reported as “Active”, the Activity (Mus musculus [2]) is reported as “Non-Toxic” and the Activity (Mus musculus [3]) is reported as “Non-Toxic”. The Activity (Mus musculus [4]) was “Non-Toxic”, the Activity (Mus musculus [5]) was “Non-Toxic” and the Activity (Mus musculus [6]) was “Non-Toxic”. For the same molecule, the Activity (Mus musculus [7]) was “Non-Toxic”.
In the case of CC(C)(C)C(=O)O/N=C(\Cn1cncn1)c1ccc2ccccc2c1, the Activity (Mus musculus [2]) is reported as “Non-Toxic”, the Activity (Mus musculus [3]) is reported as “Non-Toxic” and the Activity (Mus musculus [4]) is reported as “Non-Toxic”. The Activity (Mus musculus [5]) was “Non-Toxic”, the Activity (Mus musculus [6]) was “Non-Toxic” and the Activity (Mus musculus [7]) was “Non-Toxic”.
CCC(C)C(=O)O/N=C(\Cn1cncn1)c1ccc2ccccc2c1 (configuration not stated) was tested, and the Activity (Mus musculus [9]) was “Active”, the Activity (Mus musculus [14]) was “Active” and the Activity (Mus musculus [1]) was “Active”. For the same molecule, the Activity (Mus musculus [2]) was “Non-Toxic”, the Activity (Mus musculus [3]) was “Non-Toxic” and the Activity (Mus musculus [4]) was “Non-Toxic”. The Activity (Mus musculus [5]) was “Non-Toxic”, the Activity (Mus musculus [6]) was “Non-Toxic” and the Activity (Mus musculus [7]) was “Non-Toxic”.
In the case of O=C(O/N=C(\Cn1cncn1)c1ccc2ccccc2c1)C1CCCCC1, the Activity (Mus musculus [1]) is reported as “Active”, the Activity (Mus musculus [2]) is reported as “Non-Toxic” and the Activity (Mus musculus [3]) is reported as “Non-Toxic”. The Activity (Mus musculus [4]) was “Non-Toxic”, the Activity (Mus musculus [5]) was “Non-Toxic” and the Activity (Mus musculus [6]) was “Non-Toxic”. For the same molecule, the Activity (Mus musculus [7]) was “Non-Toxic”.
In the case of O=C(/C=C/c1ccccc1)O/N=C(\Cn1cncn1)c1ccc2ccccc2c1, the Activity (Mus musculus [2]) is reported as “Non-Toxic”, the Activity (Mus musculus [3]) is reported as “Non-Toxic” and the Activity (Mus musculus [4]) is reported as “Non-Toxic”. For the same molecule, the Activity (Mus musculus [5]) was “Non-Toxic”, the Activity (Mus musculus [6]) was “Non-Toxic” and the Activity (Mus musculus [7]) was “Non-Toxic”.
CC(C)CCC(=O)O/N=C(\Cn1cncn1)c1ccc2ccccc2c1.Cl was tested, and the Activity (Mus musculus [9]) was “Active”, the Activity (Mus musculus [14]) was “Active” and the Activity (Mus musculus [1]) was “Active”. For the same molecule, the Activity (Mus musculus [2]) was “Non-Toxic”, the Activity (Mus musculus [3]) was “Non-Toxic” and the Activity (Mus musculus [4]) was “Non-Toxic”. For the same molecule, the Activity (Mus musculus [5]) was “Non-Toxic”, the Activity (Mus musculus [6]) was “Non-Toxic” and the Activity (Mus musculus [7]) was “Non-Toxic”.
In the case of CCCC(=O)O/N=C(\Cn1cncn1)c1ccc2ccccc2c1, the Activity (Mus musculus [11]) is reported as “Active”, the Activity (Mus musculus [2]) is reported as “Non-Toxic” and the Activity (Mus musculus [3]) is reported as “Non-Toxic”. The Activity (Mus musculus [4]) was “Non-Toxic”, the Activity (Mus musculus [5]) was “Non-Toxic” and the Activity (Mus musculus [6]) was “Non-Toxic”. For the same molecule, the Activity (Mus musculus [7]) was “Non-Toxic”.
In the case of CCC(C)CC(=O)O/N=C(\Cn1cncn1)c1ccc2ccccc2c1.Cl (configuration not stated), the Activity (Mus musculus [9]) is reported as “Active”, the Activity (Mus musculus [14]) is reported as “Active” and the Activity (Mus musculus [11]) is reported as “Active”. The Activity (Mus musculus [2]) was “Non-Toxic”, the Activity (Mus musculus [3]) was “Non-Toxic” and the Activity (Mus musculus [4]) was “Non-Toxic”. For the same molecule, the Activity (Mus musculus [5]) was “Non-Toxic”, the Activity (Mus musculus [6]) was “Non-Toxic” and the Activity (Mus musculus [7]) was “Non-Toxic”.
With CCCCC(=O)O/N=C(\Cn1cncn1)c1ccc2ccccc2c1.Cl the Activity (Mus musculus [1]) was “Active”, the Activity (Mus musculus [2]) was “Non-Toxic” and the Activity (Mus musculus [3]) was “Non-Toxic”. For the same molecule, the Activity (Mus musculus [4]) was “Non-Toxic”, the Activity (Mus musculus [5]) was “Non-Toxic” and the Activity (Mus musculus [6]) was “Non-Toxic”. The Activity (Mus musculus [7]) was “Non-Toxic”.

— ChEMBL document CHEMBL3875155, “New (arylalkyl)azole derivatives showing anticonvulsant effects could have VGSC and/or GABAAR affinity according to molecular modeling studies” (Eur J Med Chem, 2016)
